Experimental data published in ChEMBL document CHEMBL1155808, “Antitumor activity of bis-indole derivatives” (J Med Chem, 2008).
Active and inactive are the calls of the source. The calls are words filed in the database; no cut-off is given here. Where a SMILES comes first, the peptide text is derived from it. The star is where a group is joined. Cbz = O=C(OCc1ccccc1)*

Experiments:
[1] = test system: MCF7; test: Inhibition of proteasome in human MCF7 cells assessed as increase in stability of BCA2 protein at 10 umol/L in presence of cyclohexamide after 16 hrs by Western blot
Summary of the method: (§1)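 MCF7 cells, 1×10^6 seeded per well, grown overnight; cycloheximide 100 μmol/L added alone or with MG-132 (10 μmol/L) or compound, total 8 and 16 h; lysates Western blotted with anti-BCA2, anti-C-erbB2 and β-actin antibodies; BCA2 and C-erbB2 levels expressed relative to β-actin by densitometry.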

[2] = test system: MDA-MB-231; test: Cytotoxicity against human MDA-MB-231 cells; assay type: functional, cell-based
[3] = test system: MCF7; test: Cytotoxicity against human MCF7 cells; assay type: functional, cell-based
[4] = test system: MCF7; test: Inhibition of proteasome in human MCF7 cells assessed as effect on stability of BCA2 protein at 10 umol/L in presence of cyclohexamide after 8 hrs by Western blot; summary of the method: as §1
[5] = test system: MCF7; test: Inhibition of proteasome in human MCF7 cells assessed as effect on stability of BCA2 protein at 1 umol/L in presence of cyclohexamide after 8 hrs by Western blot; summary of the method: as §1
[6] = Cytotoxicity against human melanoma cells; assay type: functional; details: Melanoma cell
[7] = Inhibition of plasma membrane electron transport pathway in human HL60 cells by WST1 reduction assay; assay type: cell-based; details: HL-60
Summary of the method: (§2)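 Cells at 10^5 per well in 0.1 ml pretreated 30 min with compound in DMSO (<0.1% final), then WST-1/mPMS added (final 500 µM and 20 µM); WST-1 reduction followed in real time at 450 nm; averages ± S.E.M. of four independent experiments.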

[8] = test system: B1647; test: Antiproliferative activity against human B1647 cells after 48 hrs by MTT assay; assay type: functional, cell-based
[9] = Cytotoxicity against human prostate cancer cells; assay type: functional; details: Cancer cell lines
Summary of the method: (§3)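 NCI 60-cell-line human tumour screen, with subpanels for leukemia, melanoma, lung, colon, kidney, ovary, breast, prostate and CNS. Compounds were dissolved in DMSO and tested at five ten-fold dilutions, highest 10^-4 M (10^-3 M for some). Endpoints were GI50, TGI and LC50, reported as negative log molar. Some compounds were assayed once, others two or three times.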

[10] = Inhibition of plasma membrane electron transport pathway in human HEL cells by WST1 reduction assay; assay type: cell-based; summary of the method: as §2
[11] = Inhibition of plasma membrane electron transport pathway in human B1647 cells by WST1 reduction assay; assay type: cell-based; summary of the method: as §2
[12] = Cytotoxicity against human breast cancer cells; assay type: functional; details: Cancer cell lines; for TGI: read-out: pTGI (converted)
Summary of the method: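 MTT cytotoxicity assay in breast cancer cell lines; proliferation expressed as percent growth inhibition relative to vehicle-treated control cells; IC50 reported.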

[13] = Cytotoxicity against human Non-small cell lung carcinoma cells; assay type: functional; summary of the method: as §3
[14] = Inhibition of plasma membrane electron transport pathway in human Mo7e cells by WST1 reduction assay; assay type: cell-based; summary of the method: as §2
[15] = Inhibition of plasma membrane electron transport pathway in mitochondrial gene-knockout human HL60p'0 cells by WST1 reduction assay; summary of the method: as §2
[16] = Cytotoxicity against human colon cancer cells; assay type: functional; details: Cancer cell lines; summary of the method: as §3
[17] = test system: HEL; test: Antiproliferative activity against human HEL cells after 48 hrs by MTT assay; assay type: functional, cell-based
[18] = Cytotoxicity against human leukemia cells; assay type: functional; details: Leukemia cell; for CC50: read-out: pLC50 (the source's name) (converted); for TGI: read-out: pTGI (converted); summary of the method: as §3
[19] = Cytotoxicity against human ovarian cancer cells; assay type: functional; details: Cancer cell lines
[20] = Cytotoxicity against human renal cancer cells; assay type: functional; details: Cancer cell lines; for CC50: read-out: pLC50 (the source's name) (converted); for TGI: read-out: pTGI (converted); summary of the method: as §3
[21] = Cytotoxicity against human central nervous system cancer cells; assay type: functional; details: Cancer cell lines; summary of the method: as §3
[22] = test system: Mo7e; test: Antiproliferative activity against human Mo7e cells after 48 hrs by MTT assay; assay type: functional, cell-based
[23] = test system: HL-60; test: Cytotoxicity against human HL60 cells after 48 hrs by MTT assay; assay type: functional, cell-based; details: HL-60, 48 h
[24] = Cytotoxicity against human mitochondrial gene-knockout human HL60p'0 cells after 48 hrs by MTT assay; assay type: functional, cell-based
[25] = read-out: pLC50 (the source's name) (converted)

SMILES: CC(C)C[C@@H](C=O)NC(=O)[C@H](CC(C)C)NC(=O)[C@H](CC(C)C)NC(=O)OCc1ccccc1 [MG-132] (Cbz-Leu-Leu-Leu-aldehyde)
- fold change (FC) [1]: > 10
- IC50 [2]: 250 nM
- IC50 [3]: 300 nM
- Activity [4]: Active
- Activity [5]: inactive

SMILES: O=C1Nc2ccc(O)cc2/C1=C\c1cccc(/C=C2/C(=O)Nc3ccc(O)cc32)n1
- GI50 [6]: 83.2 µM
- IC50 [7]: > 117 µM
- Activity [8]: Active
- GI50 [9]: 20 µM
- IC50 [10]: 40 µM
- IC50 [11]: 40 µM
- GI50 [12]: 40.7 µM
- TGI [12]: 85.1 µM
- GI50 [13]: 33.9 µM
- IC50 [14]: 40 µM
- IC50 [15]: > 117 µM
- GI50 [16]: 38.9 µM
- Activity [17]: Active
- GI50 [18]: 17.4 µM
- CC50 [18]: 93.3 µM
- TGI [18]: 55 µM
- GI50 [19]: 83.2 µM
- GI50 [20]: 34.7 µM
- CC50 [20]: 95.5 µM
- TGI [20]: 69.2 µM
- GI50 [21]: 40.7 µM
- Activity [22]: Active

SMILES: O=C1Nc2ccc(Cl)cc2/C1=C\c1cccc(/C=C2/C(=O)Nc3ccc(Cl)cc32)n1
- GI50 [6]: 0.692 µM
- CC50 [6, 25]: 7.94 µM
- TGI ([6]; read-out: pTGI (converted)): 1910 nM
- IC50 [7]: > 117 µM
- Activity [8]: Active
- GI50 [9]: 1.51 µM
- CC50 [9, 25]: 24.5 µM
- TGI ([9]; read-out: pTGI (converted)): 6.61 µM
- IC50 [23]: 3000 nM
- GI50 [12]: 1.12 µM
- CC50 [12, 25]: 22.9 µM
- TGI [12]: 4.17 µM
- GI50 [13]: 1.74 µM
- CC50 [13, 25]: 20 µM
- TGI ([13]; read-out: pTGI (converted)): 4.37 µM
- IC50 [15]: > 117 µM
- GI50 [16]: 0.933 µM
- CC50 [16, 25]: 15.1 µM
- TGI ([16]; read-out: pTGI (converted)): 2570 nM
- Activity [17]: Active
- GI50 [18]: 0.661 µM
- CC50 [18]: 47.9 µM
- TGI [18]: 4.9 µM
- GI50 [19]: 1.26 µM
- CC50 [19, 25]: 17.8 µM
- TGI ([19]; read-out: pTGI (converted)): 4.17 µM
- GI50 [20]: 1.26 µM
- CC50 [20]: 7.59 µM
- TGI [20]: 2.95 µM
- IC50 [24]: 3000 nM
- GI50 [21]: 0.891 µM
- CC50 [21, 25]: 14.8 µM
- TGI ([21]; read-out: pTGI (converted)): 2750 nM
- Activity [22]: Active
